# NR1D1 modulator: modulators of Rev-erb alpha DNA binding, primary screen, biochemical, FITC-DNA, fluorescence polarization, uHTS; Rev-erbα–FITC-DNA binding, 90 min; activity, % at 10 µM; 370,000 tested, 0.79% active; AID 1259318, 2017;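 active = activity above about 14%, limit read from the data; passing the limit was not always enough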;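 note: 0% = DMSO wells with 35 nM protein and 100% = DMSO wells with 750 nM protein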
# Target sequence (P20393 whole entry, looked up): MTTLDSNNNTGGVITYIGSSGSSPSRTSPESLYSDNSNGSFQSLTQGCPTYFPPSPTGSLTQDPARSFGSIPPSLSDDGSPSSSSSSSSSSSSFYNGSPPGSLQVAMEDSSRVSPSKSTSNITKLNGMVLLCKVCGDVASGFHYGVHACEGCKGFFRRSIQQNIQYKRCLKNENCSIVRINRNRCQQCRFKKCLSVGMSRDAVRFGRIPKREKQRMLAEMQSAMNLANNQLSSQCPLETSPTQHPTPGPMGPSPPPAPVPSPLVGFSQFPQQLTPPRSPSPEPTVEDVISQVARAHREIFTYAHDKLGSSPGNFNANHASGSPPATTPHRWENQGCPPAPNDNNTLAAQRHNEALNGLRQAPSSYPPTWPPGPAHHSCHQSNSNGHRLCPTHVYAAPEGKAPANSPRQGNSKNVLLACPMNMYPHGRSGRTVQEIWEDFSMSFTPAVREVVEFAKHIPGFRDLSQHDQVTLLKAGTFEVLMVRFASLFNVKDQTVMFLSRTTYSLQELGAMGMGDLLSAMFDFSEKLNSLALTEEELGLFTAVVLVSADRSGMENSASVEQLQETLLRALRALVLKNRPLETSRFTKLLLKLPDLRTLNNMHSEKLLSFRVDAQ
# Rin1 Abl inh: inhibitors of Rin1-Abl protein binding, primary screen, biochemical, TR-FRET. 360,000 tested, 0.4% active. AID 588664, 2011. inhibition, % at 7.35 µM. Tyrosine-protein kinase ABL1 (Homo sapiens) + Ras and Rab interactor 1 (Homo sapiens), …; in the data active = inhibition above about 5%, passing the limit was not always enough
# PG9 binder: binders of HIV-1 gp120 antibody PG9, primary screen, biochemical, TR-FRET | HIV-1 gp120 / PG9 antibody interaction | TR-FRET gp120-PG9 antibody binding | inhibition, % at 6.7 µM | 360,000 tested, 0.43% active | AID 624416, 2012; in the data active = inhibition above about 8.5%
# Tb MetRS inh: T. brucei MetRS inhibitors, primary screen, biochemical, luminescence. methionyl-tRNA synthetase (Trypanosoma brucei brucei). purified T. brucei MetRS, ATP depletion, Kinase-Glo luminescence. inhibition, % at 11.9 µM. 360,000 tested, 0.4% active. AID 624268, 2012;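 active = inhibition above a per-plate cutoff of the control wells' mean inhibition plus 3 SD, cut at about 5.5% in these data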;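 note: 0% = DMSO wells median and 100% = median of wells with control inhibitor compound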
#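 Material: T. brucei methionyl-tRNA synthetase, purified; reagent: substrates ATP, L-methionine and bulk Escherichia coli tRNA; dosing: 11.9 µM single point; timing: 15 min plus 2 h at 25 °C; detection: luminescence of leftover ATP; evaluation: % inhibition; control set: DMSO-only wells as low control; replicates: singlicate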
# Rev-erbA confirm: modulators of Rev-erb alpha DNA binding, confirmation, biochemical, FITC-DNA, fluorescence polarization, single point; shares compounds with NR1D1 modulator; 90 min; activation, % at 25 µM; 3,000 tested, 61% active;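 active = activation at or above a set limit, or at least 3 SD above the negative control mean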;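 note: 0% = 35 nM protein with DMSO and 100% = 750 nM protein high control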
# RORg DNA counter: modulation of RORgamma DNA binding, dose response, counter-screen for Rev-erb alpha modulator project, biochemical, fluorescence polarization, FITC-DNA. IC50, µM. shares compounds with NR1D1 modulator. 910 tested, 8% active. purified RORgamma protein-FITC-DNA binding. AID 1259320, 2017;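 active = Compounds whose fitted half-maximal concentration for disrupting protein-DNA binding is below 10 micromolar; the record names Rev-erb in its text, so the target is in doubt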
# * marks the source's active call; other numbers are inactive results; i = inactive; nt = no result given. Hits are enriched below; roughly 1.8% of the tested compounds scored in any of these assays.
SMILES,NR1D1 modulator,Rin1 Abl inh,PG9 binder,Tb MetRS inh,Rev-erbA confirm,others
CO/N=C(/C(=O)N[C@H]1C(=O)N2C(C(=O)O)=C(CSc3nnnn3C)CSC12)c1csc(N)n1 (some centres not stated),10,nt,nt,nt,nt,
COc1ccc(-c2cc(-c3ccccc3)nc(SCC(=O)Nc3nccs3)c2C#N)cc1,78*,1,2,-1,61*,RORg DNA counter=>40
CCN(CC(=O)Nc1c(F)cccc1F)C(=O)c1ccc(-n2cncn2)c([N+](=O)[O-])c1,-3,4,2,2,nt,
N#Cc1cc2cc3c(cc2nc1SCC(=O)N1CCOCC1)OCCO3,17*,-1,0,0,7,
COc1cc(-c2oc3cc(O)cc(O)c3c(=O)c2O[C@@H]2O[C@H](COC3O[C@@H](C)[C@H](O)[C@@H](O)[C@H]3O)[C@@H](O)[C@H](O)[C@H]2O)ccc1O (some centres not stated),-3,2,-3,0,nt,
COc1cc(N=Nc2cccc(S(N)(=O)=O)c2)c2ccccc2c1N,35*,-6,-6,-1,14,
COc1cccc(-c2nn(-c3ccccc3)cc2C(=O)OCC(=O)Nc2ncc(Cl)cc2Cl)c1,4,-2,1,0,nt,
Cc1cc(Br)cn2c(Cc3ccccc3C(F)(F)F)c(-c3ccccc3)nc12,22*,nt,1,-1,11*,
Cc1c(-c2ccc(F)cc2)nc(N)c(C#N)c1-c1cccs1,78*,3,0,0,53*,RORg DNA counter=3.2*
CCc1ccc2nc(/N=C(\N)NC(=O)c3ccccc3)nc(C)c2c1,23*,-3,-3,0,0,
Cc1nc(N2CCN(S(=O)(=O)c3ccccc3)CC2)c2cc(-c3ccccc3)sc2n1,44*,-1,0,-1,28*,
CC(=O)c1c(C)[nH]c(C(=O)Nc2cc(S(=O)(=O)N3CCCCC3)ccc2C)c1C,17*,3,-1,0,9,
Fc1ccc(-[n+]2nc(Nc3ccccc3)sc2-c2ccc(OCc3ccccc3)cc2)cc1,156*,-1,-1,0,11,
Cc1cccc(N2CC(C(=O)NCC3COc4ccccc4O3)CC2=O)c1C (configuration not stated),-5,1,-2,0,nt,
CC1(C)Cc2c(c(N3CCOCC3)nc3sc4c(NN)ncnc4c23)CS1,28*,0,-2,-1,34*,RORg DNA counter=>40
COC(=O)c1c(-c2ccccc2)csc1NC1=NS(=O)(=O)c2ccccc21,31*,3,-2,-1,12,
Clc1ccc(OCCn2ccnc2)c(Cl)c1,-2,3,1,-1,nt,
Cc1cc(C)c2nc(/N=C(\N)NC(=O)c3ccccc3)nc(C)c2c1,56*,-2,-2,-1,15,
CN(CC(=O)Nc1ccc(F)c(F)c1F)C(=O)CCc1nc2sc3c(c2c(=O)[nH]1)CCCC3,19*,1,0,0,17,
CN(C)S(=O)(=O)c1ccc(Cl)c(NC(=O)CSc2nc3c(cc2C#N)C(=O)CCC3)c1,-1,-1,-2,-1,nt,
O=C(Cc1cccc(C(F)(F)F)c1)NCc1ccc(Cl)cc1,2,1,0,0,nt,
COCCNC(=S)N(Cc1cc2cc(C)ccc2n2nnnc12)C1CCCC1,54*,0,-1,-1,22*,
COc1ccc(S(=O)(=O)N2CCOCC2)cc1NC(=O)c1cccc2c(=O)c(C)c(-c3ccccc3)oc12,69*,1,1,0,37*,
O=C(Cc1ccc(F)cc1)Nc1cc(S(=O)(=O)N2CCOCC2)ccc1N1CCCCC1,0,-3,1,0,nt,
CC(=O)c1sc(NC(=O)c2cccc(N3C(=O)CCC3=O)c2)nc1-c1ccccc1,43*,-1,1,0,28*,
SMILES,NR1D1 modulator,Rin1 Abl inh,PG9 binder,Tb MetRS inh,Rev-erbA confirm,others
O=Cc1coc([B-](F)(F)F)c1,-2,nt,0,nt,nt,
CC(C)C(=O)N[C@H]1[C@H](O)CCC[C@]12C(=O)N(Cc1ccccc1)c1ccccc12,6,nt,nt,nt,nt,
FC(F)(F)c1ccccc1Cc1c(C2CCCCC2)nc2ccc(Cl)cn12,1,1,-1,0,nt,
Cc1cc2c(cc1CC(=O)c1sccc1S(=O)(=O)Nc1onc(C)c1Cl)OCO2,-8,nt,nt,nt,nt,
COc1ccc(CN2CCC(CNC(=O)NC3CCCC3)CC2)cc1,-5,nt,nt,nt,nt,
COc1cccc(C(=O)N[C@H](C(=O)N2CCC[C@H]2C(=O)NC2CCCC2)C2CCCCC2)c1,-2,nt,0,nt,nt,
CCC(=O)Nc1sc(C(=O)Nc2ccccc2OC)c(C)c1C(=O)OC,42*,1,1,-1,18,
O=S(=O)(N1CCCCC1)N1CCN(CC(O)COc2ccc3cc(Br)ccc3c2)CC1 (configuration not stated),100*,1,12*,0,49*,RORg DNA counter=i
O=C(CSc1nc(C2CC2)nc2ccccc12)Nc1ccccc1Cl,21*,1,0,0,12,
CCc1cc2cc3c(cc2nc1SCC(=O)OC(C)C)OCO3,3,3,-1,-1,nt,
COc1ccc(N2CCN(C(=O)c3ccc(Cn4c(=S)[nH]c5ccc(N6CCOCC6)cc5c4=O)cc3)CC2)cc1,42*,2,0,0,12,
Cc1n[nH]c(C)c1CCNC(=O)C1CCC(=O)N(Cc2ccccc2F)C1 (configuration not stated),17*,3,0,0,0,
CC[C@H](CCC(=O)N(c1ccccc1)c1ccccc1)c1ccc(C)cc1,5,nt,nt,nt,nt,
CCSC1=N/C(=C\C=C2/Oc3ccccc3N2CC)C(=O)S1,50*,-8,-3,0,46*,RORg DNA counter=>40
O=C(COc1ccccc1[N+](=O)[O-])NCCCN1CCCC1=O,1,6,1,0,nt,
CCc1c(-c2cccc(OC)c2)ncn1CCc1ccccc1OC,1,nt,-3,nt,nt,
OC(c1cccc(F)c1)c1ncc(-c2ccc3ccccc3c2)[nH]1 (configuration not stated),1,-7,1,1,nt,
